Measurements taken from PubChem BioAssay.
Calls of active or inactive are those of the source. Cut-off read from the data, not from the text of the source, unless noted: active = inhibition above about 30%; inactive = the rest.

What was measured:
[1] = reduced viability of SK-BR-3 breast cancer cells – cell-based, 24 h, human, pilot screen (AID 572;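 active = viability at or below 10% of carrier control in both of two separate runs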;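 note: compound exposure lasted between 18 and 24 h rather than exactly 24 h; 100% = carrier-treated control wells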); conditions: SK-BR-3 viability, CellTiter-Glo luminescence, at 10 µM, stronger effect = lower value
[2] = HUVEC growth inhibition – cell-based, human, primary screen (AID 575;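 active = viability at or below 30% in both replicate assays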;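 note: 100% = median of untreated cell wells with 0.1% DMSO on each plate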); conditions: HUVEC proliferation, CellTiter-Glo luminescence, 72 h; at 10 µM; stronger effect = lower value
How it was run: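 system = HUVEC primary cells | amount = 1250 cells/well | buffer or medium = supplemented EBM, 2% fetal bovine serum | dosing = single-point 10 µM, DMSO 0.1% final | times = 72 h compound incubation | detection = CTG luminescence | read-out = % viability relative to median vehicle-well signal on each plate | control set = vehicle and MePR control wells | format = collagen-coated 384-well format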

[3] = H69AR cell proliferation blockers – human, duplicate replicates, primary screen (AID 580;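 active = viability at or under a set limit in both replicates, limit being median viability minus 3 SD, cut at about 48% in these data, passing the limit was not always enough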;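 note: 100% = mean luminescence of untreated wells and 0% = no signal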); conditions: H69AR lung tumor cells viability, ATP luminescence, 72 h; at 10 µM; stronger effect = lower value
[4] = MRP1 drug-resistance reversers in H69AR cells – cell-based, doxorubicin co-treatment, pilot screen (AID 601;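 active = viability loss from added drug above about 55%, and viability with drug at most 40%, in both replicates, limit read from the data, passing the limit was not always enough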); conditions: CellTiter-Glo, 72 h, at 10 µM; for differential viability (reversal): stronger effect = higher value
[5] = yeast transport mutant growth inhibition pilot in 384-well plates, post-Golgi transport modulator project (AID 636; in the data active = inhibition above about 31%); conditions: absorbance 615 nm, about 18 h, stronger effect = higher value
[6] = growth suppression of yeast trafficking mutant, preliminary HTS, modulators of trafficking downstream of Golgi apparatus project, 1536-format plate, OD 615 nm (AID 637); conditions: yeast transport mutant growth, absorbance 615 nm, 18 h; stronger effect = higher value
[7] = H69AR cells + 2 uM doxorubicin, measured here: viability with 2 uM doxorubicin, stronger effect = lower value
[8] = H69AR cells, compound alone cytotoxicity

SMILES | viability [1] | viability [2] | viability [3] | differential viability (reversal) ([4]; H69AR cells + 2 uM doxorubicin) | viability [4, 7] [%] | viability [4, 8] [%] | inhibition [5] | inhibition [6]
CCOC(=O)N1CCC(N(CCCOC)C(=O)Nc2ccc(CC)cc2)CC1 | 106% (inactive) | 92.7% (inactive) | 98.9% (inactive) | 13% (inactive) | 86 | 98.9 | -0.26% (inactive) | -2.3% (inactive)
Cc1cnc(NC(=O)CSc2nnc(-c3ccccc3)n2Cc2ccccc2)s1 | 99% (inactive) | 82.5% (inactive) | 90.2% (inactive) | 4.35% (inactive) | 85.8 | 90.2 | 0.55% (inactive) | 13.3% (inactive)
Nc1cc(=O)[nH]c(SCC(=O)Nc2ccc(Br)cc2)n1 | 96% (inactive) | 101% (inactive) | 90.5% (inactive) | 4.49% (inactive) | 86 | 90.5 | -0.52% (inactive) | -4.1% (inactive)
COc1ccccc1NC(=O)NC(N)=O | 102% (inactive) | 87.7% (inactive) | 96.4% (inactive) | 1.88% (inactive) | 94.5 | 96.4 | -5.89% (inactive) | 7.64% (inactive)
CCCCn1c(=O)[nH]c(=O)c2c1nc(COc1ccc(C#N)cc1)n2CCC | 106% (inactive) | 83.1% (inactive) | 88% (inactive) | 11.3% (inactive) | 76.7 | 88 | -1.04% (inactive) | -2.46% (inactive)
C=CCNc1nnc(SC2CC(=O)N(c3ccc(OC)cc3)C2=O)s1 (centres undefined) | 107% (inactive) | 108% (inactive) | 103% (inactive) | -8.79% (inactive) | 111 | 103 | -1.92% (inactive) | 0.73% (inactive)
CC1=C(C(=O)Nc2ccccc2C)C(c2ccc(C)o2)N2C(=O)CSC2=N1 (centres undefined) | 105% (inactive) | 106% (inactive) | 96.4% (inactive) | 8.25% (inactive) | 88.2 | 96.4 | -9.04% (inactive) | 2.26% (inactive)
Cc1ccc(S(=O)(=O)NC(C)C(=O)Nc2ccc(C(N)=O)cc2)cc1 (centres undefined) | 81% (inactive) | 88.4% (inactive) | 100% (inactive) | 4.08% (inactive) | 96 | 100 | -0.27% (inactive) | -5.81% (inactive)
CCc1ccccc1NC(=O)c1ccoc1C | 102% (inactive) | 107% (inactive) | 101% (inactive) | 10.8% (inactive) | 90.2 | 101 | 1.78% (inactive) | 4.19% (inactive)
OC1C=CSc2nc3ccccc3n21 (centres undefined) | 83.5% (inactive) | 79% (inactive) | 66.8% (inactive) | -8.25% (inactive) | 75 | 66.8 | -5.68% (inactive) | 1.8% (inactive)
Nc1nnnn1NCc1cccc(OCc2ccccc2)c1 | 112% (inactive) | 88.8% (inactive) | 104% (inactive) | 15.4% (inactive) | 89 | 104 | -7.95% (inactive) | 3.71% (inactive)
COc1ccccc1N(CC(=O)NC1CCCC1)C(=O)CCC(=O)Nc1cc(C)on1 | 98% (inactive) | 102% (inactive) | 85.3% (inactive) | -1.76% (inactive) | 87.1 | 85.3 | -2% (inactive) | 9.82% (inactive)
Cc1ccc(-c2nnc3c4ccccc4c(C)nn23)cc1NC(=O)c1ccco1 | 81.5% (inactive) | 98.2% (inactive) | 91.8% (inactive) | -3.85% (inactive) | 95.7 | 91.8 | -5.27% (inactive) | 6.51% (inactive)
O=C(CCn1c(=O)oc2ccccc21)N1CCCCCC1 | 112% (inactive) | 99% (inactive) | 98.3% (inactive) | 5.09% (inactive) | 93.3 | 98.3 | 0.95% (inactive) | -1.64% (inactive)
Cn1ncc2c(Nc3ccccc3Br)ncnc21 | 109% (inactive) | 101% (inactive) | 106% (inactive) | 13.5% (inactive) | 92.8 | 106 | -7.67% (inactive) | -2.55% (inactive)
CC(=O)Oc1ccc(C(c2ccc(OC(C)=O)cc2)c2ccccn2)cc1 | 91% (inactive) | 79% (inactive) | 94.9% (inactive) | -0.25% (inactive) | 95.2 | 94.9 | -0.52% (inactive) | 0.83% (inactive)
O=C(O)CCc1ccc(-c2cccs2)n1NC(=O)c1ccccc1Br | 96% (inactive) | 104% (inactive) | 106% (inactive) | 16% (inactive) | 89.5 | 106 | -6.71% (inactive) | 4.36% (inactive)

SMILES | viability [1] | viability [2] | viability [3] | differential viability (reversal) ([4]; H69AR cells + 2 uM doxorubicin) | viability [4, 7] [%] | viability [4, 8] [%] | inhibition [5] | inhibition [6]
COc1ccc(-c2nnc(SCC(=O)Nc3sc4c(c3C#N)CCC4)n2CC2CCCO2)cc1 (centres undefined) | 89% (inactive) | 97% (inactive) | 93.8% (inactive) | 19.5% (inactive) | 74.4 | 93.8 | 2.43% (inactive) | -1.43% (inactive)
Cc1cnc(NC(=O)C2=C(O)c3ccccc3S(=O)(=O)N2C)s1 | 102% (inactive) | 84% (inactive) | 89.9% (inactive) | 0.62% (inactive) | 89.3 | 89.9 | 3.51% (inactive) | -2.83% (inactive)
CC1(C)CC(=O)C=C(NCc2ccncc2)C1 | 89% (inactive) | 113% (inactive) | 98.6% (inactive) | -26.3% (inactive) | 125 | 98.6 | -2.3% (inactive) | -3.45% (inactive)
Cc1ccccc1Cc1c(C)nc2c(C(=O)N3CCN(Cc4ccc5c(c4)OCO5)CC3)cnn2c1C | 103% (inactive) | 59.6% (inactive) | 79% (inactive) | 6.94% (inactive) | 72.1 | 79 | -1.04% (inactive) | 1.48% (inactive)
COCCNC(=O)C(c1cccs1)N(C(=O)Cn1nnc2ccccc21)c1ccccc1 (centres undefined) | 97% (inactive) | 107% (inactive) | 97.2% (inactive) | 3.17% (inactive) | 94 | 97.2 | -2.34% (inactive) | -5.9% (inactive)
Cc1cc(NC(=O)CSc2nc(C3CCCCC3)nc3ccccc23)no1 | 101% (inactive) | 99.8% (inactive) | 80% (inactive) | 16.2% (inactive) | 63.9 | 80 | -0.8% (inactive) | -2% (inactive)
CC(=O)Oc1cccc2c1C(=O)c1c(OC(C)=O)cc(C(=O)O)cc1C2=O | 90% (inactive) | 60.2% (inactive) | 86.7% (inactive) | 0.27% (inactive) | 86.4 | 86.7 | 4.16% (inactive) | 7.17% (inactive)
O=C(COC(=O)CCOc1ccccc1)Nc1ccc(Cl)cn1 | 75% (inactive) | 102% (inactive) | 91% (inactive) | -17% (inactive) | 108 | 91 | -2.74% (inactive) | -4.36% (inactive)
COC(=O)c1[nH]c(C)c(/C(O)=C2\C(=O)C(=O)N(CCN3CCOCC3)C2c2cccs2)c1C (centres undefined) | 105% (inactive) | 76.5% (inactive) | 17.3% (active) | -54.5% (inactive) | 71.8 | 17.3 | -2.3% (inactive) | 13.1% (inactive)
CCCCCn1c(CN2CCN(c3cccc(Cl)c3)CC2)nc2c1c(=O)n(C)c(=O)n2C | 97% (inactive) | 69.2% (inactive) | 88% (inactive) | 38.5% (inactive) | 49.5 | 88 | 7.7% (inactive) | 11.6% (inactive)
CC(=O)[C@H]1[C@H](C#N)C[C@H]2[C@@H]3CC=C4C[C@@H](O)CC[C@]4(C)[C@H]3CC[C@@]21C | 136% (inactive) | 103% (inactive) | 87% (inactive) | 1.78% (inactive) | 85.2 | 87 | -2.73% (inactive) | 7.33% (inactive)
Cc1cc(C(=O)Nc2ccc(S(=O)(=O)Nc3onc(C)c3C)cc2)cs1 | 101% (inactive) | 101% (inactive) | 99.4% (inactive) | 2.97% (inactive) | 96.4 | 99.4 | -3.38% (inactive) | 0% (inactive)
CCCC(CCC)C(=O)NCCN1CCOCC1 | 118% (inactive) | 85% (inactive) | 96.8% (inactive) | 10.2% (inactive) | 86.6 | 96.8 | -2.34% (inactive) | 4.92% (inactive)
Cc1cc(O)c(NC(=O)c2ccc(Br)o2)cc1C | 98% (inactive) | 71% (inactive) | 73.2% (inactive) | -15% (inactive) | 88.2 | 73.2 | -6.08% (inactive) | 1.5% (inactive)
CC1(C)CC(=O)C2=C(C1)Nc1ccccc1N=C2 | 66% (inactive) | 82.3% (inactive) | 70.3% (inactive) | -19.7% (inactive) | 90 | 70.3 | -0.41% (inactive) | 2.73% (inactive)
OC[C@H]1O[C@@H](n2cnc3c(Nc4ccccc4)ncnc32)[C@H](O)[C@@H]1O | 95% (inactive) | 71.9% (inactive) | 84.4% (inactive) | 2.24% (inactive) | 82.1 | 84.4 | -2.34% (inactive) | 1.17% (inactive)
